System: HFF-1 cells
Assay: SA-β-gal activity in D-gal-induced premature aging of HFF-1 cells
Type: cell-based, human
Conditions: 500 μg/mL
Procedure, shortened: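 HFF-1 fibroblasts were seeded at 2 × 10^4 cells/well and cultured for 24 h. Growth medium was replaced for 72 h with test sample solution containing D-gal at 20 mg/mL final. SA-β-gal activity was detected by X-gal staining, and blue positive cells were viewed by microscopy and counted against the D-gal-injured and blank control groups.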

N[C@@H](CCC(=O)N[C@@H](CS)C(=O)NCC(=O)O)C(=O)O [GSH]
decrease of SA-β-gal positive staining rate compared with the D-gal group: 50.61%
